pIC50: −log10 of the molar value. ≈ marks a conversion by molar mass, not a printed value.
Legend:
Pseudomonas aeruginosa [1] = assay: Antibacterial activity against Pseudomonas aeruginosa PAO1 harboring siderophore receptor fpvA mutant in Mueller-Hinton broth medium by CLSI broth microdilution method; assay type: functional
In short: (§1)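 MIC by CLSI broth microdilution in standard Mueller Hinton broth. Tested against wild-type P. aeruginosa PAO1 and an isogenic panel lacking one or more siderophore receptors.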

Pseudomonas aeruginosa [2] = assay: Ratio of MIC for Pseudomonas aeruginosa PAO1 harboring siderophore receptor fpvA mutant to MIC for wild type Pseudomonas aeruginosa PAO1 in Mueller-Hinton broth medium by CLSI broth microdilution method; assay type: functional
In short: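 Receptor-deficient PAO1 strain MIC divided by parent PAO1 MIC. Both MICs were obtained by CLSI broth microdilution in standard Mueller Hinton broth. A shift greater than 4× was taken to indicate that the deleted receptor(s) take part in drug uptake.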

Pseudomonas aeruginosa [3] = assay: Antibacterial activity against Pseudomonas aeruginosa PAO1 harboring siderophore receptor piuA and fpvA double mutant in medium containing low-Fe by CLSI broth microdilution method; assay type: functional
In short: (§2)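 MIC by CLSI broth microdilution in a modified Mueller Hinton broth depleted of iron to mimic the low-iron in vivo environment. Tested against PAO1 and isogenic strains lacking one or more siderophore receptors.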

Pseudomonas aeruginosa [4] = assay: Ratio of MIC for Pseudomonas aeruginosa PAO1 harboring siderophore receptor pfeA mutant to MIC for wild type Pseudomonas aeruginosa PAO1 in medium containing low-Fe by CLSI broth microdilution method; assay type: functional
In short: (§3)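 Ratio of strain MIC to PAO1 MIC. Both MICs were obtained by CLSI broth microdilution in iron-depleted modified Mueller Hinton broth. A shift greater than 4× versus the parent was read as the deleted receptor(s) taking part in uptake.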

Pseudomonas aeruginosa [5] = assay: Ratio of MIC for Pseudomonas aeruginosa PAO1 harboring siderophore receptor piuA and fpvA double mutant to MIC for wild type Pseudomonas aeruginosa PAO1 in medium containing low-Fe by CLSI broth microdilution method; assay type: functional
In short: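 CLSI broth microdilution MICs in a modified Mueller-Hinton broth depleted of iron to mimic low in vivo iron. Tested against wild-type PAO1 and isogenic siderophore receptor knockout strains. Reported as the knockout-strain MIC divided by the PAO1 MIC in the same iron-depleted medium.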

[6] = Displacement of fluorescent Bocillin FL from Pseudomonas aeruginosa PBP1b
Escherichia coli [7] = assay: Antibacterial activity against Escherichia coli DH5alpha harboring pUCP26 empty vector by CLSI broth microdilution method; assay type: functional; settings: DH5[alpha]
Pseudomonas aeruginosa [8] = assay: Ratio of MIC for Pseudomonas aeruginosa PAO1 harboring siderophore receptor piuA and pirA double mutant in MHB medium to MIC for Pseudomonas aeruginosa PAO1 harboring siderophore receptor piuA and pirA double mutant in medium containing low-Fe by CLSI broth microdilution method; assay type: functional
Pseudomonas aeruginosa [9] = assay: Ratio of MIC for Pseudomonas aeruginosa PAO1 harboring siderophore receptor piuA mutant in MHB medium to MIC for Pseudomonas aeruginosa PAO1 harboring siderophore receptor piuA mutant in medium containing low-Fe by CLSI broth microdilution method; assay type: functional
Pseudomonas aeruginosa [10] = assay: Ratio of MIC for Pseudomonas aeruginosa PAO1 harboring siderophore receptor piuA, pfeA and pirA mutant in MHB medium to MIC for harboring siderophore receptor piuA, pfeA and pirA mutant in medium containing low-Fe by CLSI broth microdilution method; assay type: functional
Escherichia coli [11] = assay: Antibacterial activity against Escherichia coli DH5alpha by CLSI broth microdilution method; assay type: functional; settings: DH5[alpha]
Pseudomonas aeruginosa [12] = assay: Ratio of MIC for Pseudomonas aeruginosa PAO1 harboring siderophore receptor pfeA mutant to MIC for wild type Pseudomonas aeruginosa PAO1 in medium containing aztreonam and low-Fe by CLSI broth microdilution method; assay type: functional
Pseudomonas aeruginosa [13] = assay: Antibacterial activity against Pseudomonas aeruginosa PAO1 harboring siderophore receptor piuA mutant in medium containing aztreonam and low-Fe by CLSI broth microdilution method; assay type: functional
Pseudomonas aeruginosa [14] = assay: Ratio of MIC for Pseudomonas aeruginosa PAO1 harboring siderophore receptor piuA and pirA double mutant to MIC for wild type Pseudomonas aeruginosa PAO1 in medium containing aztreonam and low-Fe by CLSI broth microdilution method; assay type: functional
[15] = biological target: Penicillin-binding protein 1A (Pseudomonas aeruginosa PAO1, UniProt Q07806); assay: Displacement of fluorescent Bocillin FL from N-terminal His tagged Pseudomonas aeruginosa PAO1 PBP1a (residues 36 to 822) expressed in Escherichia coli BL21 (Gold cells)
Pseudomonas aeruginosa [16] = assay: Ratio of MIC for Pseudomonas aeruginosa PAO1 harboring siderophore receptor piuA and pfeA double mutant in MHB medium to MIC for Pseudomonas aeruginosa PAO1 harboring siderophore receptor piuA and pfeA double mutant in medium containing low-Fe by CLSI broth microdilution method; assay type: functional
Pseudomonas aeruginosa [17] = assay: Ratio of MIC for Pseudomonas aeruginosa PAO1 harboring siderophore receptor pirA and pfeA double mutant to MIC for wild type Pseudomonas aeruginosa PAO1 in medium containing low-Fe by CLSI broth microdilution method; assay type: functional; in short: as §3
Pseudomonas aeruginosa [18] = assay: Antibacterial activity against Pseudomonas aeruginosa PAO1 harboring siderophore receptor piuA, pfeA and pirA mutant in Mueller-Hinton broth medium by CLSI broth microdilution method; assay type: functional; in short: as §1
Escherichia coli [19] = assay: Antibacterial activity against Escherichia coli DH5alpha expressing beta-lactamase CTX-M-15 by CLSI broth microdilution method; assay type: functional; settings: DH5[alpha]
Pseudomonas aeruginosa [20] = assay: Antibacterial activity against Pseudomonas aeruginosa PAO1 harboring siderophore receptor piuA, pfeA and pirA mutant in medium containing aztreonam and low-Fe by CLSI broth microdilution method; assay type: functional
Pseudomonas aeruginosa [21] = assay: Ratio of MIC for Pseudomonas aeruginosa PAO1 harboring siderophore receptor piuA and fpvA double mutant in MHB medium to MIC for Pseudomonas aeruginosa PAO1 harboring siderophore receptor piuA and fpvA double mutant in medium containing low-Fe by CLSI broth microdilution method; assay type: functional
Pseudomonas aeruginosa [22] = assay: Antibacterial activity against Pseudomonas aeruginosa PAO1 harboring siderophore receptor piuA and fptA double mutant in medium containing low-Fe by CLSI broth microdilution method; assay type: functional; in short: as §2
Pseudomonas aeruginosa [23] = assay: Antibacterial activity against Pseudomonas aeruginosa 1091-05 by CLSI broth microdilution method; assay type: functional
Pseudomonas aeruginosa [24] = assay: Ratio of MIC for Pseudomonas aeruginosa PAO1 harboring siderophore receptor piuA and fptA double mutant to MIC for wild type Pseudomonas aeruginosa PAO1 in medium containing aztreonam and low-Fe by CLSI broth microdilution method; assay type: functional
Pseudomonas aeruginosa [25] = assay: Antibacterial activity against Pseudomonas aeruginosa PAO1 harboring siderophore receptor piuA and pirA double mutant in medium containing aztreonam and low-Fe by CLSI broth microdilution method; assay type: functional
Pseudomonas aeruginosa [26] = assay: Antibacterial activity against Pseudomonas aeruginosa PAO1 harboring siderophore receptor piuA and fpvA double mutant in Mueller-Hinton broth medium by CLSI broth microdilution method; assay type: functional; in short: as §1
Pseudomonas aeruginosa [27] = assay: Antibacterial activity against Pseudomonas aeruginosa PAO1 harboring siderophore receptor pfeA mutant in medium containing aztreonam and low-Fe by CLSI broth microdilution method; assay type: functional

Sequence of Penicillin-binding protein 1A (Q07806 whole entry, the tested form may be a part): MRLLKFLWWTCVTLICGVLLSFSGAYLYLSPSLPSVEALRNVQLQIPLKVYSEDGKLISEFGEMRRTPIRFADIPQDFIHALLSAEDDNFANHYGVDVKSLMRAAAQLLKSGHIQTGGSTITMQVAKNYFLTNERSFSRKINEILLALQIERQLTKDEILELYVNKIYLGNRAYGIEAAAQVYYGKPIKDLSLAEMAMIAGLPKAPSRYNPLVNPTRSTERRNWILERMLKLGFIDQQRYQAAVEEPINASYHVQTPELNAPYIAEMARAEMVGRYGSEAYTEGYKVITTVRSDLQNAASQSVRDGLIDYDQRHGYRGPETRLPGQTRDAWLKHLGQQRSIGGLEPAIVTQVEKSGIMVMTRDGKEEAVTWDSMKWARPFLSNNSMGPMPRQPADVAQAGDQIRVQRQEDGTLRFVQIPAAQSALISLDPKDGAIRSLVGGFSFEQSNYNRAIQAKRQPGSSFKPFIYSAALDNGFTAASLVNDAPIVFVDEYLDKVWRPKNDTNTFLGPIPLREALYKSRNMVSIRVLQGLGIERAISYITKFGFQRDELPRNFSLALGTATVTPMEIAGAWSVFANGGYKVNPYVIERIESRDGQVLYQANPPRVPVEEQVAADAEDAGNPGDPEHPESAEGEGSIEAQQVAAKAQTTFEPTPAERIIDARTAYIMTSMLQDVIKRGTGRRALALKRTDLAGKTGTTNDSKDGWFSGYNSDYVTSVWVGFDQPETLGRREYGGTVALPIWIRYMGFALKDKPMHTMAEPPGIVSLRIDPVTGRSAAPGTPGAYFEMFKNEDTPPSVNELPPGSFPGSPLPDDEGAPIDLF

With `CC(C)(O/N=C(\C(=O)N[C@H]1CON(C2(C(=O)O)C[C@H](N3C(=O)c4cc(O)c(O)cc4C3=O)C(=O)O2)C1=O)c1csc(N)n1)C(=O)O` (some centres not stated) the MIC (Pseudomonas aeruginosa [1]) was 16 µg/mL (≈ 24.1 µM), the Ratio (Pseudomonas aeruginosa [2]) was 32 and the MIC (Pseudomonas aeruginosa [3]) was 0.25 µg/mL (≈ 0.377 µM). The Ratio (Pseudomonas aeruginosa [4]) was 1, the Ratio (Pseudomonas aeruginosa [5]) was “>=8” and the pIC50 [6] was 6.57. For the same compound, the MIC (Escherichia coli [7]) was 0.03 µg/mL (≈ 0.0453 µM), the Ratio (Pseudomonas aeruginosa [8]) was 64 and the Ratio (Pseudomonas aeruginosa [9]) was 64. It also gave a Ratio (Pseudomonas aeruginosa [10]) of 64, an MIC (Escherichia coli [11]) of 0.03 µg/mL (≈ 0.0453 µM) and a Ratio (Pseudomonas aeruginosa [12]) of 1. It also gave an MIC (Pseudomonas aeruginosa [13]) of 4 µg/mL (≈ 6.04 µM), a Ratio (Pseudomonas aeruginosa [14]) of 1 and a pIC50 [15] of 7.52. It also gave a Ratio (Pseudomonas aeruginosa [16]) of 64, a Ratio (Pseudomonas aeruginosa [17]) of 1 and an MIC (Pseudomonas aeruginosa [18]) of 16 µg/mL (≈ 24.1 µM). For the same compound, the MIC (Escherichia coli [19]) was 0.015 µg/mL (≈ 0.0226 µM), the MIC (Pseudomonas aeruginosa [20]) was 4 µg/mL (≈ 6.04 µM) and the Ratio (Pseudomonas aeruginosa [21]) was 64. The MIC (Pseudomonas aeruginosa [22]) was 0.5 µg/mL (≈ 0.755 µM), the MIC (Pseudomonas aeruginosa [23]) was 0.5 µg/mL (≈ 0.755 µM) and the Ratio (Pseudomonas aeruginosa [24]) was 1. The MIC (Pseudomonas aeruginosa [25]) was 4 µg/mL (≈ 6.04 µM), the MIC (Pseudomonas aeruginosa [26]) was 16 µg/mL (≈ 24.1 µM) and the MIC (Pseudomonas aeruginosa [27]) was 4 µg/mL (≈ 6.04 µM).

— ChEMBL document CHEMBL3259701, “Siderophore receptor-mediated uptake of lactivicin analogues in gram-negative bacteria” (J Med Chem, 2014)
